Calls of active or inactive are those of the source.
Legend:
Type in all cases: functional
[1] = tested on: Bacillus cereus; experiment: Antibacterial activity against Bacillus cereus 702 Roma after 18 to 24 hr by double microdilution method
In short: (§1)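 Compounds dissolved in […] as 20.000 μg/mL stock solutions. Tested quantitatively by double microdilution in Mueller–Hinton broth at pH 7.3, with plates incubated 18–24 h at 35 °C. Read-out is the minimal inhibition concentration (MIC) in μg/mL.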

[2] = tested on: Staphylococcus aureus; experiment: Antibacterial activity against Staphylococcus aureus ATCC 25923 after 18 to 24 hr by double microdilution method; in short: as §1
[3] = tested on: Mycolicibacterium smegmatis; experiment: Antibacterial activity against Mycobacterium smegmatis ATCC 607 after 48 to 72 hr by double microdilution method
In short: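 Compounds dissolved in hexane as 20.000 μg/mL stock solutions. MIC (μg/mL) determined quantitatively by double microdilution, using Brain Heart Infusion broth as the growth medium for M. smegmatis.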

[4] = tested on: Enterococcus faecalis; experiment: Antibacterial activity against Enterococcus faecalis ATCC 29212 after 18 to 24 hr by double microdilution method; in short: as §1
[5] = tested on: Yersinia pseudotuberculosis; experiment: Antibacterial activity against Yersinia pseudotuberculosis ATCC 911 after 18 to 24 hr by double microdilution method; in short: as §1
[6] = tested on: Pseudomonas aeruginosa; experiment: Antibacterial activity against Pseudomonas aeruginosa ATCC 43288 after 18 to 24 hr by double microdilution method
In short: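 Double microdilution in Mueller–Hinton broth, pH 7.3; plates incubated 18–24 h at 35 °C; MIC (μg/mL) determined. Compounds dissolved in hexane as 20.000 μg/mL stock.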

Measured: MIC

O=C(CNc1ccc(N2CCOCC2)nc1)N/N=c1\sc(-c2ccc(Cl)cc2)cn1-c1ccccc1
inactive: [1] | [2] | [3] | [4] | [5] | [6]

O=C(CNc1ccc(N2CCOCC2)nc1)N/N=C/c1ccc(Br)cc1
inactive: [1] | [2] | [4] | [5] | [6]

O=C(CNc1ccc(N2CCOCC2)nc1)N/N=C/C=C/c1ccccc1
inactive: [1] | [2] | [3] | [4] | [5] | [6]

O=C(CNc1ccc(N2CCOCC2)nc1)N/N=C1\SCC(=O)N1c1ccccc1
inactive: [1] | [2] | [3] | [4] | [5] | [6]

Sc1nnc(CNc2ccc(N3CCOCC3)nc2)o1
inactive: [1] | [2] | [3] | [4] | [5] | [6]

O=C(CNc1ccc(N2CCOCC2)nc1)NNC(=S)Nc1ccccc1
inactive: [1] | [2] | [4] | [5] | [6]

Sc1nnc(CNc2ccc(N3CCOCC3)nc2)n1-c1ccccc1
inactive: [1] | [2] | [4] | [5] | [6]

CCOC(=O)CNc1ccc(N2CCOCC2)nc1
inactive: [1] | [2] | [4] | [5] | [6]

NNC(=O)CNc1ccc(N2CCOCC2)nc1
inactive: [1] | [2] | [4] | [5] | [6]

Source: ChEMBL document CHEMBL3045103, “Antimicrobial and antiurease activities of newly synthesized morpholine derivatives containing an azole nucleus” (Med Chem Res, 2013)
